Laboratory results: ChEMBL document CHEMBL3272112, “Cycloalkanones. 8. Hypocholesterolemic activity of long-chain ketones related to pentadecanone” (J Med Chem, 1976)

Tests used:
Rattus norvegicus [1] = experiment: Toxicity in Sprague-Dawley rat assessed as atrophy of vas deferens at 10 mg/kg/day administered for 16 days measured on day 16 post last dose; type: organism-based; settings: in vivo, 384 h
Rattus norvegicus [2] = experiment: Toxicity in Sprague-Dawley rat assessed as effect on RNA level in liver at 10 mg/kg/day measured after 16 days (reference value: 100 +/- 6%); type: organism-based; settings: in vivo, 384 h
Rattus norvegicus [3] = species: Rattus norvegicus; experiment: Disruption of rat liver cell membrane assessed as unlysed cells at 25 mg per gram of tissue measured at 30 mins (reference value: 93 +/- 7%); type: functional
Outline: (§1)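 Rat liver 10% homogenate in 0.25 M sucrose + 0.001 M EDTA, pH 7.2, incubated at 37°C with Hanke's buffer pH 7.2 and drug suspended in 1% CMC (dose as mg drug per g wet liver); turbidity read as absorbance at 660 nm over 0–4 hr, falling absorbance taken as lysis; expressed as % unlysed cells; vehicle 1% CMC control.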

Rattus norvegicus [4] = experiment: Toxicity in Sprague-Dawley rat assessed as increase in body weight at 20 mg/kg/day administered for 16 days measured on day 16 post last dose (reference value: 195 +/- 16%); type: organism-based; settings: in vivo, 384 h
Rattus norvegicus [5] = experiment: Toxicity in Sprague-Dawley rat assessed as effect on protein level in liver at 10 mg/kg/day measured after 16 days (reference value: 100 +/- 5%); type: organism-based; settings: in vivo, 384 h
[6] = Toxicity in CF1 mouse; type: organism-based; settings: in vivo
Outline: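 Male CF1 mice; acute lethality measured and LD50 calculated by the Litchfield and Wilcoxon method.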

Rattus norvegicus [7] = experiment: Hypocholesterolemic activity in Sprague-Dawley rat assessed as serum cholesterol level at 20 mg/kg/day, po administered via intubation measured on day 10 by Liebermann-Burchard method relative to control; type: functional
Outline: (§2)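 Male Sprague-Dawley rats given compound homogenized in 1% CMC once daily at 11:00 a.m. by oral intubation needle (0.2 cc), doses calculated on weekly body weights; tail-vein blood drawn 24 h after last dose; nonhemolyzed serum (30 μ) assayed by modified Liebermann-Burchard method; N = 8; % of control, mean ± SD; Student's t test.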

Rattus norvegicus [8] = experiment: Toxicity in Sprague-Dawley rat assessed as food intake at 5 mg/kg/day measured after 1 week (reference value: 20.9 +/- 4.9 g/day); type: organism-based; settings: in vivo, 168 h
Rattus norvegicus [9] = species: Rattus norvegicus; experiment: Disruption of rat liver cell membrane assessed as unlysed cells at 5 mg per gram of tissue measured at 1 hr (reference value: 90 +/- 4%); type: functional; outline: as §1
Rattus norvegicus [10] = experiment: Toxicity in Sprague-Dawley rat assessed as increase in body weight at 10 mg/kg/day measured on day 10 (reference value: 160 +/- 13%); type: organism-based; settings: in vivo
Rattus norvegicus [11] = experiment: Toxicity in Sprague-Dawley rat assessed as increase in testes weight at 10 mg/kg/day administered for 16 days measured on day 16 post last dose relative to total body weight (reference value: 1.09 +/- 0.01%); type: organism-based, Testis; settings: in vivo, 384 h
Rattus norvegicus [12] = experiment: Toxicity in Sprague-Dawley rat assessed as increase in liver weight at 10 mg/kg/day administered for 16 days measured on day 16 post last dose relative to total body weight (reference value: 4.35 +/- 0.39%); type: organism-based; settings: in vivo, 384 h
Rattus norvegicus [13] = species: Rattus norvegicus; experiment: Disruption of rat liver lysosomal membrane assessed as free acid phosphatase activity at 5 mg per gram of tissue measured after 1 hr (reference value: 100 +/- 16%); type: functional, tissue-based
Outline: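 10% rat liver homogenate incubated with Hanke's buffer pH 7.2 and drug suspension in 1% CMC in a shaker at 37°C; aliquot removed after 1 hr and percent free (unbound) acid phosphatase activity determined as an index of lysosomal membrane rupture.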

Rattus norvegicus [14] = experiment: Toxicity in Sprague-Dawley rat assessed as food intake at 50 mg/kg/day measured after 1 week (reference value: 20.9 +/- 4.9 g/day); type: organism-based; settings: in vivo, 168 h
Rattus norvegicus [15] = experiment: Toxicity in Sprague-Dawley rat assessed as food intake at 20 mg/kg/day measured after 2 weeks (reference value: 24.8 +/- 1.1 g/day); type: organism-based; settings: in vivo, 336 h
Rattus norvegicus [16] = experiment: Hypocholesterolemic activity in Sprague-Dawley rat assessed as serum cholesterol level at 10 mg/kg/day, po administered via intubation measured on day 10 by Liebermann-Burchard method relative to control; type: functional; outline: as §2
Rattus norvegicus [17] = species: Rattus norvegicus; experiment: Disruption of rat liver cell membrane assessed as unlysed cells at 10 mg per gram of tissue measured at 4 hrs (reference value: 17 +/- 4%); type: functional; outline: as §1
Rattus norvegicus [18] = species: Rattus norvegicus; experiment: Disruption of rat liver cell membrane assessed as unlysed cells at 25 mg per gram of tissue measured at 1 hr (reference value: 90 +/- 4%); type: functional; outline: as §1
Rattus norvegicus [19] = experiment: Toxicity in Sprague-Dawley rat assessed as increase in body weight at 1 mg/kg/day administered for 16 days measured on day 16 post last dose (reference value: 195 +/- 16%); type: organism-based; settings: in vivo, 384 h
Rattus norvegicus [20] = experiment: Toxicity in Sprague-Dawley rat assessed as effect on DNA level in liver at 10 mg/kg/day measured after 16 days (reference value: 100 +/- 2%); type: organism-based; settings: in vivo, 384 h
Rattus norvegicus [21] = experiment: Toxicity in Sprague-Dawley rat assessed as effect on glycogen level in liver at 10 mg/kg/day measured after 16 days (reference value: 100 +/- 26%); type: organism-based; settings: in vivo, 384 h
Rattus norvegicus [22] = experiment: Toxicity in Sprague-Dawley rat assessed as increase in body weight at 50 mg/kg/day administered for 16 days measured on day 16 post last dose (reference value: 195 +/- 16%); type: organism-based; settings: in vivo, 384 h
Rattus norvegicus [23] = experiment: Hypocholesterolemic activity in Sprague-Dawley rat assessed as serum cholesterol level at 50 mg/kg/day, po administered via intubation measured on day 10 by Liebermann-Burchard method relative to control; type: functional; outline: as §2
Rattus norvegicus [24] = experiment: Toxicity in Sprague-Dawley rat assessed as food intake at 5 mg/kg/day measured after 2 weeks (reference value: 24.8 +/- 1.1 g/day); type: organism-based; settings: in vivo, 336 h
Rattus norvegicus [25] = species: Rattus norvegicus; experiment: Disruption of rat liver cell membrane assessed as unlysed cells at 25 mg per gram of tissue measured at 2 hrs (reference value: 77 +/- 8%); type: functional; outline: as §1
Rattus norvegicus [26] = experiment: Toxicity in Sprague-Dawley rat assessed as food intake at 1 mg/kg/day measured after 1 week (reference value: 20.9 +/- 4.9 g/day); type: organism-based; settings: in vivo, 168 h
Rattus norvegicus [27] = experiment: Toxicity in Sprague-Dawley rat assessed as change in heart weight at 10 mg/kg/day administered for 16 days measured on day 16 post last dose relative to total body weight (reference value: 0.39 +/- 0.04%); type: organism-based; settings: in vivo, 384 h
Rattus norvegicus [28] = species: Rattus norvegicus; experiment: Disruption of rat liver cell membrane assessed as unlysed cells at 5 mg per gram of tissue measured at 2 hrs (reference value: 77 +/- 8%); type: functional; outline: as §1
Rattus norvegicus [29] = species: Rattus norvegicus; experiment: Disruption of rat liver cell membrane assessed as unlysed cells at 5 mg per gram of tissue measured at 4 hrs (reference value: 17 +/- 4%); type: functional; outline: as §1
Rattus norvegicus [30] = experiment: Toxicity in Sprague-Dawley rat assessed as food intake at 20 mg/kg/day measured after 1 week (reference value: 20.9 +/- 4.9 g/day); type: organism-based; settings: in vivo, 168 h
Rattus norvegicus [31] = experiment: Toxicity in Sprague-Dawley rat assessed as increase in vesicular gland weight at 10 mg/kg/day administered for 16 days measured on day 16 post last dose relative to total body weight (reference value: 0.118 +/- 0.062%); type: organism-based; settings: in vivo, 384 h
Rattus norvegicus [32] = species: Rattus norvegicus; experiment: Disruption of rat liver cell membrane assessed as unlysed cells at 10 mg per gram of tissue measured at 2 hrs (reference value: 77 +/- 8%); type: functional; outline: as §1
Rattus norvegicus [33] = experiment: Toxicity in Sprague-Dawley rat assessed as atrophy of vesicular gland at 10 mg/kg/day administered for 16 days measured on day 16 post last dose; type: organism-based; settings: in vivo, 384 h

## CCCCCCCCCCCCCCC(C)=O
Rattus norvegicus [1]
  Activity: Non-toxic
Rattus norvegicus [2]
  Activity: 111%
Rattus norvegicus [3]
  Activity: 96%
Rattus norvegicus [4]
  Activity: 225%
Rattus norvegicus [5]
  Activity: 107%
[6]
  LD50: 1750 mg/kg
Rattus norvegicus [7]
  Activity: 76%
Rattus norvegicus [8]
  Activity: 21.8 g/day
Rattus norvegicus [9]
  Activity: 91%
Rattus norvegicus [10]
  Activity: 145%
Rattus norvegicus [11]
  Activity: 1.13%
Rattus norvegicus [12]
  Activity: 4.39%
Rattus norvegicus [13]
  Activity: 85%
Rattus norvegicus [14]
  Activity: 22.5 g/day
Rattus norvegicus [15]
  Activity: 24.2 g/day
Rattus norvegicus [16]
  Activity: 72%
Rattus norvegicus [17]
  Activity: 19%
Rattus norvegicus [18]
  Activity: 92%
Rattus norvegicus [19]
  Activity: 229%
Rattus norvegicus [20]
  Activity: 114%
Rattus norvegicus [21]
  Activity: 105%
Rattus norvegicus [22]
  Activity: 226%
Rattus norvegicus [23]
  Activity: 74%
Rattus norvegicus [24]
  Activity: 26.3 g/day
Rattus norvegicus [25]
  Activity: 85%
Rattus norvegicus [26]
  Activity: 22.3 g/day
Rattus norvegicus [27]
  Activity: 0.39%
Rattus norvegicus [28]
  Activity: 83%
Rattus norvegicus [29]
  Activity: 17%
Rattus norvegicus [30]
  Activity: 21.4 g/day
Rattus norvegicus [31]
  Activity: 0.121%
Rattus norvegicus [32]
  Activity: 77%
Rattus norvegicus [33]
  Activity: Non-toxic
